In assay [1] the test system is Aspergillus nidulans. The assay is described as follows: Inhibition of Aspergillus nidulans FcyB expressed in germinating conidiospores of UapA, UapC, AzgA, FurD, FurA, FcyB, CntA transporter deficient Aspergillus nidulans assessed as suppression of [2,8 3H]-hypoxanthine uptake at 0.5 mM after 1 min by scintillation counting method. The method in brief:
(§1)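 Competition uptake in germinating conidiospores of a Δ7 strain carrying single-copy fcyB driven by the uapA promoter, selected by pabA1 complementation. 0.5 μM ³H-substrate (adenine for line 1, hypoxanthine for line 3) was added together with a 1000-fold excess (500 μM) of analogue. Uptake was stopped after 1 min by freezing, immediate centrifugation and washing. Three experiments, each in triplicate.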

Assay [2] relates to Aspergillus nidulans. The assay is described as follows: Inhibition of Aspergillus nidulans FcyB expressed in germinating conidiospores of UapA, UapC, AzgA, FurD, FurA, FcyB, CntA transporter deficient Aspergillus nidulans assessed as [2,8 3H]-adenine uptake at 0.5 mM after 1 min by scintillation counting method relative to control. The arrangement: scale not given: the % may be the effect or the level left. The method in brief:
as §1

Assay [3] can be described thus: Inhibition of Aspergillus nidulans FcyB expressed in germinating conidiospores of UapA, UapC, AzgA, FurD, FurA, FcyB, CntA transporter deficient Aspergillus nidulans assessed as suppression of [2,8 3H]-adenine uptake after 1 min by scintillation counting method. In a few lines:
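In germinating conidiospores of a Δ7 strain expressing only FcyB (uapA promoter), 0.5 μM ³H-adenine uptake was measured over 1 min against varying analogue concentrations. Ki was derived from IC50 by Cheng–Prusoff, Ki = IC50/(1+[S]/Km), with [S] as the fixed radiolabelled substrate concentration. Values are averages of at least three independent experiments with three replicates per concentration point.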

Active and inactive are the calls of the source. The rule behind the calls is not given here.

As a reminder, the Ki is the dissociation constant of the complex between target and ligand, obtained from inhibition or displacement. `CC(C)n1cnc2c(NCCN(C)C)nccc21`: the inhibition entry in the assay with Aspergillus nidulans [1] was “Active”. For the same compound, in the assay on Aspergillus nidulans [2], the Activity was less than 10%. Moreover, the inhibition constant Ki in assay [3] stood at 72 µM.

`CN1CCN(c2nccc3c2ncn3C2CCCC2)CC1`: the inhibition entry in the assay on Aspergillus nidulans [1] was “Active”. Besides, in the assay with Aspergillus nidulans [2], the Activity was less than 10%. In addition, in assay [3], the inhibition constant (Ki) worked out at 38 µM.

Consider `CC(C)n1cnc2c(NCc3ccccc3)nccc21`, for which the inhibition result with Aspergillus nidulans [1] was “Active”. In addition, the Activity in the assay on Aspergillus nidulans [2] is less than 10%. Further, the Ki in assay [3] was 5 µM.

Regarding `c1ccc(CNc2nccc3c2ncn3C2CCCC2)cc1`, the inhibition result in the assay on Aspergillus nidulans [1] was “Active”. Moreover, in the assay with Aspergillus nidulans [2], the Activity was less than 10%. Besides, the inhibition constant (Ki) in assay [3] was found to be 21 µM.

As to `Nc1nccc2c1ncn2C1CCCC1`, in the assay on Aspergillus nidulans [1], the inhibition result is “Active”. Further, the Activity in the assay with Aspergillus nidulans [2] was less than 10%. In addition, in assay [3], the Ki amounted to 18 µM.

As for `CN(C)CCNc1nccc2c1ncn2C1CCCC1`, in the assay on Aspergillus nidulans [1], the inhibition entry was “Active”. The Activity in the assay with Aspergillus nidulans [2] is less than 10%. In addition, in assay [3], the Ki is 95 µM.

Values taken from ChEMBL document CHEMBL3856282, “Design and synthesis of purine analogues as highly specific ligands for FcyB, a ubiquitous fungal nucleobase transporter” (Bioorg Med Chem, 2016).
